In ChEMBL document CHEMBL3774311, “Synthesis and in vitro antitumour activity of tiazofurin analogues with nitrogen functionalities at the C-2' position” (Eur J Med Chem, 2016):

How the values were obtained:
[1] = test system: K562; experiment: Antiproliferative activity against human K562 cells after 72 hrs by MTT assay; assay type: functional, cell-based
Method in brief: (§1)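 Human tumour lines and MRC-5 foetal lung fibroblasts (normal-cell comparator) exposed to compounds for 72 h; viability read by standard MTT assay. IC50 taken as concentration inhibiting growth by 50% versus untreated control; means of three independent experiments, coefficients of variation under 10%.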

[2] = Antiproliferative activity against human HL60 cells after 72 hrs by MTT assay; assay type: functional, cell-based, HL-60; method in brief: as §1
[3] = test system: Jurkat; experiment: Antiproliferative activity against human Jurkat cells after 72 hrs by MTT assay; assay type: functional, cell-based; method in brief: as §1
[4] = test system: Raji; experiment: Antiproliferative activity against human Raji cells after 72 hrs by MTT assay; assay type: functional, cell-based; method in brief: as §1
[5] = test system: HT-29; experiment: Antiproliferative activity against human HT-29 cells after 72 hrs by MTT assay; assay type: functional, cell-based; conditions: HT-29, 72 h; method in brief: as §1
[6] = test system: MCF7; experiment: Antiproliferative activity against human MCF7 cells after 72 hrs by MTT assay; assay type: functional, cell-based; conditions: MCF7, 72 h; method in brief: as §1
[7] = test system: HeLa; experiment: Antiproliferative activity against human HeLa cells after 72 hrs by MTT assay; assay type: functional, cell-based; method in brief: as §1
[8] = test system: MRC5; experiment: Cytotoxicity against human MRC5 cells after 72 hrs by MTT assay; assay type: cell-based; conditions: MRC5, 72 h; method in brief: as §1
[9] = test system: K562; experiment: Induction of cell cycle arrest in human K562 cells assessed as accumulation at Sub-G1 phase after 24 hrs by propidium iodide staining-based flow cytometry (reference value: 1.05%); assay type: functional
Method in brief: (§2)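 Exponentially growing K562 cells treated 24 or 72 h; cells stained with propidium iodide and cell-cycle distribution (sub-G1, G0/G1, S, G2/M, %) measured by flow cytometry; untreated cells as control.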

[10] = test system: K562; experiment: Induction of cell cycle arrest in human K562 cells assessed as accumulation at Sub-G1 phase after 72 hrs by propidium iodide staining-based flow cytometry (reference value: 3.04%); assay type: functional; method in brief: as §2
[11] = test system: K562; experiment: Induction of cell cycle arrest in human K562 cells assessed as accumulation at G0/G1 phase after 24 hrs by propidium iodide staining-based flow cytometry (reference value: 36.28%); assay type: functional; method in brief: as §2
[12] = test system: K562; experiment: Induction of cell cycle arrest in human K562 cells assessed as accumulation at G0/G1 phase after 72 hrs by propidium iodide staining-based flow cytometry (reference value: 45.92%); assay type: functional; method in brief: as §2
[13] = test system: K562; experiment: Induction of cell cycle arrest in human K562 cells assessed as accumulation at S phase after 24 hrs by propidium iodide staining-based flow cytometry (reference value: 48.38%); assay type: functional; method in brief: as §2
[14] = test system: K562; experiment: Induction of cell cycle arrest in human K562 cells assessed as accumulation at S phase after 72 hrs by propidium iodide staining-based flow cytometry (reference value: 35.73%); assay type: functional; method in brief: as §2
[15] = test system: K562; experiment: Induction of cell cycle arrest in human K562 cells assessed as accumulation at G2/M phase after 24 hrs by propidium iodide staining-based flow cytometry (reference value: 14.29%); assay type: functional; method in brief: as §2
[16] = test system: K562; experiment: Induction of cell cycle arrest in human K562 cells assessed as accumulation at G2/M phase after 72 hrs by propidium iodide staining-based flow cytometry (reference value: 15.31%); assay type: functional; method in brief: as §2
[17] = test system: K562; experiment: Induction of specific apoptosis in human K562 cells after 24 hrs by annexin V-FITC/propidium iodide staining based flow cytometry; assay type: functional; design: concentration or dose not given beside the values
Method in brief: (§3)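 K562 cells treated 24 or 72 h, double-stained with Annexin V-FITC/PI and analysed by flow cytometry to give percentages of live, apoptotic and necrotic cells; apoptotic and necrotic responses expressed as specific apoptosis or specific necrosis (%).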

[18] = test system: K562; experiment: Induction of specific apoptosis in human K562 cells after 72 hrs by annexin V-FITC/propidium iodide staining based flow cytometry; assay type: functional; design: concentration or dose not given beside the values; method in brief: as §3
[19] = test system: K562; experiment: Induction of specific necrosis in human K562 cells after 24 hrs by annexin V-FITC/propidium iodide staining based flow cytometry; assay type: functional; design: concentration or dose not given beside the values; method in brief: as §3
[20] = test system: K562; experiment: Induction of specific necrosis in human K562 cells after 72 hrs by annexin V-FITC/propidium iodide staining based flow cytometry; assay type: functional; design: concentration or dose not given beside the values; method in brief: as §3
[21] = test system: K562; experiment: Induction of apoptosis in human K562 cells assessed as necrotic cells after 24 hrs by annexin V-FITC/propidium iodide staining based flow cytometry (reference value: 1.50%); assay type: functional; method in brief: as §3
[22] = test system: K562; experiment: Induction of apoptosis in human K562 cells assessed as late apoptotic cells after 24 hrs by annexin V-FITC/propidium iodide staining based flow cytometry (reference value: 4.58%); assay type: functional; method in brief: as §3
[23] = test system: K562; experiment: Induction of apoptosis in human K562 cells assessed as living cells after 24 hrs by annexin V-FITC/propidium iodide staining based flow cytometry (reference value: 85.85%); assay type: functional; method in brief: as §3
[24] = test system: K562; experiment: Induction of apoptosis in human K562 cells assessed as early apoptotic cells after 24 hrs by annexin V-FITC/propidium iodide staining based flow cytometry (reference value: 8.09%); assay type: functional; method in brief: as §3
[25] = test system: K562; experiment: Induction of apoptosis in human K562 cells assessed as necrotic cells after 72 hrs by annexin V-FITC/propidium iodide staining based flow cytometry (reference value: 7.23%); assay type: functional; method in brief: as §3
[26] = test system: K562; experiment: Induction of apoptosis in human K562 cells assessed as late apoptotic cells after 72 hrs by annexin V-FITC/propidium iodide staining based flow cytometry (reference value: 5.24%); assay type: functional; method in brief: as §3
[27] = test system: K562; experiment: Induction of apoptosis in human K562 cells assessed as living cells after 72 hrs by annexin V-FITC/propidium iodide staining based flow cytometry (reference value: 84.31%); assay type: functional; method in brief: as §3
[28] = test system: K562; experiment: Induction of apoptosis in human K562 cells assessed as early apoptotic cells after 72 hrs by annexin V-FITC/propidium iodide staining based flow cytometry (reference value: 3.22%); assay type: functional; method in brief: as §3
[29] = test system: K562; experiment: Induction of apoptosis in human K562 cells assessed as Bcl2 protein level after 24 hrs by Western blotting method (reference value: 22.81%); assay type: functional
[30] = test system: K562; experiment: Induction of apoptosis in human K562 cells assessed as Bax protein level after 24 hrs by Western blotting method (reference value: 16.13%); assay type: functional
[31] = test system: K562; experiment: Induction of apoptosis in human K562 cells assessed as caspase 3 level after 24 hrs by Western blotting method (reference value: 42.77%); assay type: functional
[32] = test system: K562; experiment: Induction of apoptosis in human K562 cells assessed as cleaved PARP level after 24 hrs by Western blotting method (reference value: 36.17%); assay type: functional
[33] = test system: K562; experiment: Induction of apoptosis in human K562 cells assessed as Bcl2 protein level after 72 hrs by Western blotting method (reference value: 7.90%); assay type: functional
[34] = test system: K562; experiment: Induction of apoptosis in human K562 cells assessed as Bax protein level after 72 hrs by Western blotting method (reference value: 32.81%); assay type: functional
[35] = test system: K562; experiment: Induction of apoptosis in human K562 cells assessed as caspase 3 level after 72 hrs by Western blotting method (reference value: 17.05%); assay type: functional
[36] = test system: K562; experiment: Induction of apoptosis in human K562 cells assessed as cleaved PARP level after 72 hrs by Western blotting method (reference value: 18.36%); assay type: functional

| SMILES | IC50 [3] | IC50 [5] | IC50 [6] | IC50 [8] | Activity [9] | Activity [10] | Activity [11] | Activity [12] | Activity [13] | Activity [14] | Activity [15] | Activity [16] | Activity [17] | Activity [18] | Activity [19] | Activity [20] | Activity [21] | Activity [22] | Activity [23] | Activity [24] | also measured |
| --- | --- | --- | --- | --- | --- | --- | --- | --- | --- | --- | --- | --- | --- | --- | --- | --- | --- | --- | --- | --- | --- |
| COc1cccc(C(=O)N[C@@H]2[C@H](O)[C@@H](CO)O[C@H]2c2nc(C(N)=O)cs2)c1 | 23.6 µM | > 100 µM | 9.54 µM | > 100 µM | 4.44% | 10.84% | 39.45% | 43.13% | 46.71% | 34% | 9.41% | 12.04% | 11.88% | 37.07% | 3.68% | 10.33% | 5.19% | 8.67% | 77.99% | 8.16% | IC50 ([1]; Homo sapiens, K562, 72 h): > 100 µM; IC50 ([2]; Homo sapiens, HL-60, 72 h): 2.69 µM; IC50 ([4]; Homo sapiens, Raji, 72 h): 6.29 µM; IC50 ([7]; Homo sapiens, HeLa, 72 h): > 100 µM; Activity [25]: 10.82%; Activity [26]: 69.98%; Activity [27]: 2.76%; Activity [28]: 16.45%; Activity [29]: 47.76%; Activity [30]: 4.66%; Activity [31]: 104.69%; Activity [32]: 111.75%; Activity [33]: 26.7%; Activity [34]: 89.53%; Activity [35]: 82.68%; Activity [36]: 37.39% |
| [N-]=[N+]=N[C@@H]1[C@H](O)[C@@H](CO)O[C@H]1c1nc(C(N)=O)cs1 | > 100 µM | > 100 µM | 0.004 µM | > 100 µM | 2.93% | 10.9% | 42.67% | 42.24% | 42.8% | 35.04% | 11.6% | 11.82% | 10.73% | 38.06% | -0.82% | 5.33% | 0.69% | 4.8% | 83.58% | 10.94% | IC50 ([1]; Homo sapiens, K562, 72 h): 0.31 µM; IC50 ([2]; Homo sapiens, HL-60, 72 h): > 100 µM; IC50 ([4]; Homo sapiens, Raji, 72 h): > 100 µM; IC50 ([7]; Homo sapiens, HeLa, 72 h): 4.08 µM; Activity [25]: 5.99%; Activity [26]: 74.34%; Activity [27]: 3%; Activity [28]: 16.67%; Activity [29]: 31.53%; Activity [30]: 12.4%; Activity [31]: 47.06%; Activity [32]: 103.8%; Activity [33]: 17.3%; Activity [34]: 85.6%; Activity [35]: 34.23%; Activity [36]: 70.23% |
| CC(=O)N[C@@H]1[C@H](O)[C@@H](CO)O[C@H]1c1nc(C(N)=O)cs1 | > 100 µM | > 100 µM | 3.92 µM | 5.26 µM | 3.71% | 11.17% | 43.07% | 48.09% | 45.03% | 31.42% | 8.21% | 9.32% | 12.6% | 43.6% | 5.88% | 24.55% | 7.39% | 12.48% | 75.11% | 5.03% | IC50 ([1]; Homo sapiens, K562, 72 h): > 100 µM; IC50 ([2]; Homo sapiens, HL-60, 72 h): > 100 µM; IC50 ([4]; Homo sapiens, Raji, 72 h): 14.7 µM; IC50 ([7]; Homo sapiens, HeLa, 72 h): > 100 µM; Activity [25]: 25.03%; Activity [26]: 62.01%; Activity [27]: 7.05%; Activity [28]: 5.93%; Activity [29]: 63.4%; Activity [30]: 18.43%; Activity [31]: 90.45%; Activity [32]: 95.59%; Activity [33]: 37.09%; Activity [34]: 98.81%; Activity [35]: 93.75%; Activity [36]: 33.66% |
| NC(=O)c1csc([C@@H]2O[C@H](CO)[C@@H](O)[C@H]2N)n1 | > 100 µM | > 100 µM | > 100 µM | > 100 µM | 1.4% | 13.52% | 32.21% | 40.24% | 46.33% | 34.08% | 20.06% | 12.16% | 17.57% | 33.39% | 4.97% | 7.11% | 6.48% | 10.18% | 71.33% | 12.02% | IC50 ([1]; k562): 0.51 µM; IC50 ([2]; hl-60): 12.2 µM; IC50 ([4]; raji): 2.59 µM; IC50 ([7]; hela): 0.15 µM; Activity [25]: 8.02%; Activity [26]: 66.51%; Activity [27]: 2.92%; Activity [28]: 22.56%; Activity [29]: 9.06%; Activity [30]: 3.52%; Activity [31]: 22.07%; Activity [32]: 10.01%; Activity [33]: 3.21%; Activity [34]: 112.54%; Activity [35]: 38.2%; Activity [36]: 11.32% |
